Measurements reported in ChEMBL document CHEMBL5705890, “Antitumor activity of an allosteric inhibitor of centromere-associated protein-E” (Proc Natl Acad Sci U S A, 2010).

Columns and labels:
MDA-MB-435 = test: Anticancer activity against human MDA-MB-435 cells assessed as cell doubling measured for 72 hrs by DAPI staining based analysis; assay type: functional
SW948 = test: Anticancer activity against human SW948 cells assessed as cell doubling measured for 72 hrs by DAPI staining based analysis; assay type: functional
CHP-212 = test: Anticancer activity against human CHP-212 cells assessed as cell growth inhibition measured after 72 hrs by DAPI staining based analysis; assay type: functional
Summary of the method: (§1)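 Cells were seeded, and DNA content at 24 h after seeding (T0) was read by imaging of fixed, DAPI-stained cells. Cells were then exposed to a range of drug concentrations for a further 72 h (T72) and DNA content was read again. T72 values were normalized to T0, and GI50 was taken from curve fits as the concentration giving 50% growth inhibition relative to T0 and Ymax.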

CCF-STTG1 = test: Anticancer activity against human CCF-STTG1 cells assessed as cell doubling measured for 72 hrs by DAPI staining based analysis; assay type: functional
Summary of the method: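 Cell-growth inhibition in 384-well plates. DNA content of fixed cells stained with DAPI was read by automated imaging 24 h after seeding (T0) and again after a further 72 h exposure to varying drug concentrations (T72). T72 values were normalized to T0, and curves were fitted to give the concentration causing 50% growth inhibition relative to T0 and Ymax (GI50).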

FaDu = test: Anticancer activity against human FaDu cells assessed as cell growth inhibition measured after 72 hrs by DAPI staining based analysis; assay type: functional
Summary of the method: (§2)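 Cells seeded, DAPI-stained DNA content of fixed cells read by imaging 24 h after seeding (T0), and again after a further 72 h exposure to a range of drug concentrations (T72). T72 values were normalized to T0. Curve fits gave the concentration producing 50% growth inhibition relative to T0 and Ymax (GI50).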

BPH-1 = test: Anticancer activity against human BPH-1 cells assessed as cell growth inhibition measured after 72 hrs by DAPI staining based analysis; assay type: functional; summary of the method: as §1
A549 = test: Antitumor activity against human A549 cells in xenograft model assessed as difference between median time to endpoint time of treated versus control group at 125 mg/kg; assay type: functional
OVCAR-5 = test: Anticancer activity against human OVCAR-5 cells assessed as cell doubling measured for 72 hrs by DAPI staining based analysis; assay type: functional
UMUC3 = test: Anticancer activity against human UM-UC-3 cells assessed as cell growth inhibition measured after 72 hrs by DAPI staining based analysis; assay type: functional
NCI-H460 = test: Antitumor activity against human NCI-H460 cells in xenograft model assessed as difference between median time to endpoint time of treated versus control group at 62.5 mg/kg; assay type: functional
NCI-H209 = test: Anticancer activity against human NCI-H209 cells assessed as cell doubling measured for 72 hrs by DAPI staining based analysis; assay type: functional
HCT-15 = test: Anticancer activity against human HCT-15 cells assessed as cell growth inhibition measured after 72 hrs by DAPI staining based analysis; assay type: functional
NCI-H2170 = test: Anticancer activity against human NCI-H2170 cells assessed as cell growth inhibition measured after 72 hrs by DAPI staining based analysis; assay type: functional
SHP77 = test: Anticancer activity against human SHP77 cells assessed as cell growth inhibition measured after 72 hrs by DAPI staining based analysis; assay type: functional
NCI-H292 = test: Anticancer activity against human NCI-H292 cells assessed as cell doubling measured for 72 hrs by DAPI staining based analysis; assay type: functional
A204 = test: Anticancer activity against human A204 cells assessed as cell growth inhibition measured after 72 hrs by DAPI staining based analysis; assay type: functional
Summary of the method: (§3)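 Cells were seeded and, after 24 h, DNA content was read as T0. Cells were then exposed to varying drug concentrations for a further 72 h (T72). Fixed cells were DAPI-stained and DNA content measured by automated imaging. T72 values were normalized to T0. GI50 is the concentration giving 50% growth inhibition between T0 and Ymax, obtained by curve fitting.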

DU-145 = test: Anticancer activity against human DU-145 cells assessed as cell doubling measured for 72 hrs by DAPI staining based analysis; assay type: functional
T-24 = test: Anticancer activity against human T24 cells assessed as cell growth inhibition measured after 72 hrs by DAPI staining based analysis; assay type: functional
PC-3 = test: Anticancer activity against human PC-3 cells assessed as cell growth inhibition measured after 72 hrs by DAPI staining based analysis; assay type: functional
Caov-3 cell line = test: Anticancer activity against human Caov-3 cells assessed as cell growth inhibition measured after 72 hrs by DAPI staining based analysis; assay type: functional; summary of the method: as §2
HT-3 = test: Anticancer activity against human HT-3 cells assessed as cell doubling measured for 72 hrs by DAPI staining based analysis; assay type: functional
BV-173 = test: Anticancer activity against human BV-173 cells assessed as cell doubling measured for 72 hrs by DAPI staining based analysis; assay type: functional
SNU-449 = test: Anticancer activity against human SNU-449 cells assessed as cell doubling measured for 72 hrs by DAPI staining based analysis; assay type: functional
[1] = Anticancer activity against human NCI-H322T cells assessed as cell growth inhibition measured after 72 hrs by DAPI staining based analysis; assay type: functional
ACHN = test: Anticancer activity against human ACHN cells assessed as cell growth inhibition measured after 72 hrs by DAPI staining based analysis; assay type: functional; summary of the method: as §3
SCC-25 = test: Anticancer activity against human SCC-25 cells assessed as cell growth inhibition measured after 72 hrs by DAPI staining based analysis; assay type: functional
Detroit 562 = test: Anticancer activity against human Detroit 562 cells assessed as cell growth inhibition measured after 72 hrs by DAPI staining based analysis; assay type: functional; summary of the method: as §2
[2] = Anticancer activity against human RDES cells assessed as cell doubling measured for 72 hrs by DAPI staining based analysis; assay type: functional, RD-ES
MDA-MB-231 = test: Anticancer activity against human MDA-MB-231 cells assessed as cell doubling measured for 72 hrs by DAPI staining based analysis; assay type: functional
M14 = test: Anticancer activity against human M14 cells assessed as cell growth inhibition measured after 72 hrs by DAPI staining based analysis; assay type: functional
HEC-1B cell line = test: Anticancer activity against human HEC-1B cells assessed as cell doubling measured for 72 hrs by DAPI staining based analysis; assay type: functional
MDA-MB-468 = test: Anticancer activity against human MDA-MB-468 cells assessed as cell doubling measured for 72 hrs by DAPI staining based analysis; assay type: functional
[3] = target: Centromere-associated protein E (Homo sapiens, UniProt Q02224); test: Inhibition of ATPase activity of C-terminal 6-his-tagged CENP-E (2 to 340 residues)(unknown origin) expressed in Escherichia coli BL21(DE3) in presence of ATP
SW1088 = test: Anticancer activity against human SW1088 cells assessed as cell growth inhibition measured after 72 hrs by DAPI staining based analysis; assay type: functional
HCC70 = test: Anticancer activity against human HCC70 cells assessed as cell growth inhibition measured after 72 hrs by DAPI staining based analysis; assay type: functional
[4] = system: KATO III stomach cancer cell line; test: Anticancer activity against human KATO III stomach cancer cell line cells assessed as cell growth inhibition measured after 72 hrs by DAPI staining based analysis; assay type: functional
NCI-H157 = test: Anticancer activity against human NCI-H157 cells assessed as cell doubling measured for 72 hrs by DAPI staining based analysis; assay type: functional

Centromere-associated protein E, sequence (Q02224 whole entry, the tested form may be a part): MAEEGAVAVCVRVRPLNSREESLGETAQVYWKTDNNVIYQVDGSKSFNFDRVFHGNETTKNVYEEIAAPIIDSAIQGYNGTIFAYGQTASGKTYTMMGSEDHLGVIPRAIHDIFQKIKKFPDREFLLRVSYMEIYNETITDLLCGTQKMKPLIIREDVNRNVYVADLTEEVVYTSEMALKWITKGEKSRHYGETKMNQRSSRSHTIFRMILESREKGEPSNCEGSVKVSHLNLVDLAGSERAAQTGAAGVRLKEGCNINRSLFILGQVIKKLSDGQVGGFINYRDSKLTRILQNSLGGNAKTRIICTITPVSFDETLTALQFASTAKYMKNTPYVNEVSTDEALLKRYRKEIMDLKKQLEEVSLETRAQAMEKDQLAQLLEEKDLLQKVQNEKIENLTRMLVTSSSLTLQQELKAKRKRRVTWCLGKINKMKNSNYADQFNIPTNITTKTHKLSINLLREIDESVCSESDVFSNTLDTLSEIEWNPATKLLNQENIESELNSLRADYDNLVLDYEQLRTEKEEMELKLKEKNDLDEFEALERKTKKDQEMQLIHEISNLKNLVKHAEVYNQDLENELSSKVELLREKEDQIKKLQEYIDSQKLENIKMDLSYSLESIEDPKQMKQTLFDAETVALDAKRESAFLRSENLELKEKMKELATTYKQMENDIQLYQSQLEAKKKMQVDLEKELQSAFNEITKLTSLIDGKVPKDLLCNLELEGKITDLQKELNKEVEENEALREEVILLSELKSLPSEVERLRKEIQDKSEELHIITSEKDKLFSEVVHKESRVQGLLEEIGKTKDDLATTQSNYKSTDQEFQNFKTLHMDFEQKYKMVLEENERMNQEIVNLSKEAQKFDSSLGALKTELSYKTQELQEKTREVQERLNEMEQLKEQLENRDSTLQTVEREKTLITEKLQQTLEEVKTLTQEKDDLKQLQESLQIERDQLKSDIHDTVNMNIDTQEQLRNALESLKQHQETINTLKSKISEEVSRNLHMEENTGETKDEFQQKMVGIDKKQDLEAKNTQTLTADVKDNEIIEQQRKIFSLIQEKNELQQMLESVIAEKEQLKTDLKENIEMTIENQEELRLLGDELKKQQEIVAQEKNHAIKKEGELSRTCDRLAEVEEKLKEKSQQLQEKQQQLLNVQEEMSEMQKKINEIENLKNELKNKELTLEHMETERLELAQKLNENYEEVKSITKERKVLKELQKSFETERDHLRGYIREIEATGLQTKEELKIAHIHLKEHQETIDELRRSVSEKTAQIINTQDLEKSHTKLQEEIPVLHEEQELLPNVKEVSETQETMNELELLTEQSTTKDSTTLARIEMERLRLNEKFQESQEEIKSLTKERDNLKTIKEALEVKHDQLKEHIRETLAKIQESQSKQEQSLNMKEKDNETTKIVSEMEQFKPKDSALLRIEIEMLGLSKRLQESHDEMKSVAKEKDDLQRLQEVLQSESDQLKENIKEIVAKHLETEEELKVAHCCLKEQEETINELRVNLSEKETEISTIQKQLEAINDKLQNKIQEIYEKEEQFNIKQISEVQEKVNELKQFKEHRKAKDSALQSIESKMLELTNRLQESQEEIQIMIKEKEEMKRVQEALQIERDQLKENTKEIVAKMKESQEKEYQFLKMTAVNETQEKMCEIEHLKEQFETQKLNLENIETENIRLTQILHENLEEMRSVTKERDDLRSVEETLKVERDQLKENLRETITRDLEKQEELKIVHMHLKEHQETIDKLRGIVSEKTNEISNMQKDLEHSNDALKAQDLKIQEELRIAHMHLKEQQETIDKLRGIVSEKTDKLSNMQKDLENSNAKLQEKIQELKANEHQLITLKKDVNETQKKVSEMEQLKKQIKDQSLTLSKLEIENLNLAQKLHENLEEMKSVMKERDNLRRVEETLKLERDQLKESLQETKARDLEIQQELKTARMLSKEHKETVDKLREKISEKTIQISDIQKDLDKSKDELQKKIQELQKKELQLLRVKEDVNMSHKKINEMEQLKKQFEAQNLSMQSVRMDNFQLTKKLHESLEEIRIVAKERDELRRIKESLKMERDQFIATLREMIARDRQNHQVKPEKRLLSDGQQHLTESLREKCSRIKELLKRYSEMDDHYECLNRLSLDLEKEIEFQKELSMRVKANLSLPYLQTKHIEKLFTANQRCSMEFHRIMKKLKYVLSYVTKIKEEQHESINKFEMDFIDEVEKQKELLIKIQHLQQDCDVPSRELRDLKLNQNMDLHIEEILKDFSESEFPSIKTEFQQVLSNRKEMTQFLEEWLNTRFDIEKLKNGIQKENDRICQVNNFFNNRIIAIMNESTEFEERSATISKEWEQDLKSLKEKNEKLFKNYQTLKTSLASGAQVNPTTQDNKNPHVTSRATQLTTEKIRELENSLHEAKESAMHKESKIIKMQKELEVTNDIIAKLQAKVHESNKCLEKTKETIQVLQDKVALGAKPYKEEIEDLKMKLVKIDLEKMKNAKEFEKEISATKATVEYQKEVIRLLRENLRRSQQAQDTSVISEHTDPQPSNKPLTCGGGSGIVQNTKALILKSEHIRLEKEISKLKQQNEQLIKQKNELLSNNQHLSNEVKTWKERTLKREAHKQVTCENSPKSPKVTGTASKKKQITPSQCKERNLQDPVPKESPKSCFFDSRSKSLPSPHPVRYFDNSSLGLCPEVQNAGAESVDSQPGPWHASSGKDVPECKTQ

With `CC(C)Oc1ccc(C(=O)N[C@H](CNC(=O)CN(C)C)Cc2ccc(-c3cn4cccc([C@H](C)O)c4n3)cc2)cc1Cl` [GSK-923295A] the Activity (MDA-MB-435) was 2.96, the Activity (SW948) was 1.9 and the GI50 (CHP-212) was 34 nM. For the same compound, the Activity (CCF-STTG1) was 1.2, the GI50 (FaDu) was 32 nM and the GI50 (BPH-1) was 52 nM. For the same compound, the Time (A549) was 25.3 days, the Activity (OVCAR-5) was 2.84 and the GI50 (UMUC3) was 23 nM. The Time (NCI-H460) was 15.4 days, the Activity (NCI-H209) was 1.12 and the GI50 (HCT-15) was 151 nM. It also gave a GI50 (NCI-H2170) of 25 nM, a GI50 (SHP77) of 86 nM and an Activity (NCI-H292) of 2.2. The GI50 (A204) was 18 nM, the Activity (DU-145) was 2.25 and the GI50 (T-24) was 45 nM. It also gave a GI50 (PC-3) of 28 nM, a GI50 (Caov-3 cell line) of 33 nM and an Activity (HT-3) of 1.95. For the same compound, the Activity (BV-173) was 2.16, the Activity (SNU-449) was 2.33 and the GI50 [1] was 25 nM. For the same compound, the GI50 (ACHN) was 61 nM, the GI50 (SCC-25) was 23 nM and the GI50 (Detroit 562) was 35 nM. For the same compound, the Activity [2] was 1.32, the Activity (MDA-MB-231) was 2.32 and the GI50 (M14) was 27 nM. It also gave an Activity (HEC-1B cell line) of 2.04, an Activity (MDA-MB-468) of 2.05 and an IC50 [3] of 2080 nM. It also gave a GI50 (SW1088) of 32 nM, a GI50 (HCC70) of 24 nM and a GI50 [4] of 79 nM. It also gave an Activity (NCI-H157) of 2.6.
